pIC50: −log10 of the molar value. The source made the active and inactive calls. The calls are words filed in the database; no cut-off is given here.

One molecule from ChEMBL document CHEMBL4368912, “Discovery and Development of N-[4-(1-Cyclobutylpiperidin-4-yloxy)phenyl]-2-(morpholin-4-yl)acetamide Dihydrochloride (SUVN-G3031): A Novel, Potent, Selective, and Orally Active Histamine H3 Receptor Inverse Agonist with Robust Wake-Promoting Activity” (J Med Chem, 2019) can be followed below.

Data set [1] is described as follows: Partition coefficient, log P of the compound. Type of data set: physicochemical. As to conditions: octanol/water.
Data set [2] in a line: AUC (0 to 24 hrs) in Wistar rat at 1 mg/kg, iv by LC-MS/MS analysis. Type of data set: ADME, organism-based. Set-up: time < 24 hr, dose 1 mg/kg, route intravenous. As to conditions: Wistar, in vivo. The method in brief:
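Fasted male Wistar rats; compound in water for injection, given i.v. (2 mL/kg) or p.o. (10 mL/kg). Plasma exposure measured as AUC0-24hr.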

A short description of data set [3]: Tmax in Beagle dog at 3 mg/kg, po or 1 mg/kg, iv by LC-MS/MS analysis. Type of data set: ADME, organism-based, Canis lupus familiaris. To be noted: in vivo.
Data set [4] is described as follows: AUCt in Beagle dog at 3 mg/kg, po by LC-MS/MS analysis. To be noted: in vivo. It is filed as ADME, organism-based, Canis lupus familiaris.
Data set [5] is described as follows: Clearance in Beagle dog at 1 mg/kg, iv by LC-MS/MS analysis. Type of data set: ADME, organism-based, Canis lupus familiaris. As to conditions: in vivo.
The nature of data set [6]: Oral bioavailability in Beagle dog at 3 mg/kg by LC-MS/MS analysis. It is filed as ADME, organism-based, Canis lupus familiaris. As to conditions: in vivo.
Data set [7] is described as follows: Fraction unbound in rat plasma at 1 uM by equilibrium dialysis. Type of data set: ADME, cell-free. Summed up:
(§1)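 Rapid equilibrium dialysis of fresh rat, dog or human plasma at a compound concentration of 1.0 µM. Unbound fraction reported as a percentage.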
(In general: Equilibrium dialysis compares concentrations on both sides of a semipermeable membrane.)

The nature of data set [8]: Fraction unbound in human plasma at 1 uM by equilibrium dialysis. Type of data set: ADME, cell-free. The method in brief:
as §1

The nature of data set [9]: Metabolic stability in rat liver microsomes in presence of NADPH after 30 mins by LC-MS/MS analysis. Type of data set: ADME, Microsome. As to conditions: read-out: Stability.
A short description of data set [10]: Metabolic stability in dog hepatocytes after 30 mins by LC-MS/MS analysis. Type of data set: ADME, cell-based, Canis lupus familiaris, Hepatocyte. As to conditions: read-out: Stability.
The next data set deals with T1, Cytochrome P450 1A2 (Homo sapiens, UniProt P05177).
T1 sequence (P05177 whole entry): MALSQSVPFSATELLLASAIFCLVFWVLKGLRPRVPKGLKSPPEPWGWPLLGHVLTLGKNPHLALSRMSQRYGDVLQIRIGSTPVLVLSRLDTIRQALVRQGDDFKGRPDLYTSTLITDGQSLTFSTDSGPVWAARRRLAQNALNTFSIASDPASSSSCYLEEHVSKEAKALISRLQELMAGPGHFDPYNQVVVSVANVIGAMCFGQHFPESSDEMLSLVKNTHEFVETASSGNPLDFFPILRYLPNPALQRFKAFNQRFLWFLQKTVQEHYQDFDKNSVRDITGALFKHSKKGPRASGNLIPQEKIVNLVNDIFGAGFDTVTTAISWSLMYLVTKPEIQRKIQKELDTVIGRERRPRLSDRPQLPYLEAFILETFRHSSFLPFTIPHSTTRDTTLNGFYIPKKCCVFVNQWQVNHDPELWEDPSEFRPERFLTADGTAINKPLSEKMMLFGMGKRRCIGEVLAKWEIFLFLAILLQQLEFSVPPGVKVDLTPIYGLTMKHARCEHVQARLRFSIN
As to the kind of experiment: Inhibition of CYP1A2 (unknown origin). It is filed as ADME.

For a further data set, the target named is T2, Cytochrome P450 2A6 (Homo sapiens, UniProt P11509).
T2 sequence (P11509 whole entry): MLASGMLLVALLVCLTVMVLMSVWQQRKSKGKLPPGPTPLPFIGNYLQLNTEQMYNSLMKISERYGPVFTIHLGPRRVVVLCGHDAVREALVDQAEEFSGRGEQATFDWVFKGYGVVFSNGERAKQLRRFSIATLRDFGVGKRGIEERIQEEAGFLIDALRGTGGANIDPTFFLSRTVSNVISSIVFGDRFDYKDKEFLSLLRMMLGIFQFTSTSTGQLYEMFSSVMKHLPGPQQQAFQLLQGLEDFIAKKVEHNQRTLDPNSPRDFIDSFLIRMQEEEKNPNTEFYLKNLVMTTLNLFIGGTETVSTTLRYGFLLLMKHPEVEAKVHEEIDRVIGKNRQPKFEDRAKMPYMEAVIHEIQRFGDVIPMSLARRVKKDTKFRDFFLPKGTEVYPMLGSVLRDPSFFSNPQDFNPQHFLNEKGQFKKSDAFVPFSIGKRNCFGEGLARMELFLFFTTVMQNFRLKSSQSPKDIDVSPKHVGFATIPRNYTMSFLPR
As to the kind of experiment: Inhibition of CYP2A6 (unknown origin). Type of data set: ADME.

The next data set addresses T3, Cytochrome P450 2B6 (Homo sapiens, UniProt P20813).
T3 sequence (P20813 whole entry): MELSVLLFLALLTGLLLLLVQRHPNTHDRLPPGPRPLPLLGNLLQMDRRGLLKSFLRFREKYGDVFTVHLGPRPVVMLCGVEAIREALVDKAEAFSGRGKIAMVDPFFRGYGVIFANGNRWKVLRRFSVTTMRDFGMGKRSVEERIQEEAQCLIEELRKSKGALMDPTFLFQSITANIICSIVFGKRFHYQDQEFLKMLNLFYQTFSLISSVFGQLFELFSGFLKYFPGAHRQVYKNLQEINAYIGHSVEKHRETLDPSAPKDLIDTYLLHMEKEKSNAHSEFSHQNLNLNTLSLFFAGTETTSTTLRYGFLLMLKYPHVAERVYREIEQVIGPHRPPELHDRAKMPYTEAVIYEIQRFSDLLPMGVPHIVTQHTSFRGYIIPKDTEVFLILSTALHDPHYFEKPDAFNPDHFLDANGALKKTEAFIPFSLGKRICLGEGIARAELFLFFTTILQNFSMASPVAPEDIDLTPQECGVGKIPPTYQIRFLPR
As to the kind of experiment: Inhibition of CYP2B6 (unknown origin). Type of data set: ADME.

The target in the next data set is Cytochrome P450 3A4 (Homo sapiens, UniProt P08684). As to the kind of experiment: Inhibition of CYP3A4 in human liver microsomes using midazolam as substrate after 2 mins by LC-MS/MS analysis. It is filed as ADME. (In general: Liver microsomes are vesicles of endoplasmic reticulum, rich in cytochrome P450 enzymes.)
Data set [11] has as its system Rattus norvegicus. Nature of the data set: In vivo inverse agonist activity at histamine 3 receptor in rat assessed as inhibition of RAMH-induced dipsogenia at 0.3 to 10 mg/kg, po measured after 3 days. Type of data set: functional, organism-based. The method in brief: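 Male rats were dosed orally with 0.3, 0.5, 0.7, 1, 3 or 10 mg/kg (vehicle 1 mL/kg), then given (R)-α-methylhistamine 2.5 mg/kg s.c. Read-out was water intake (mL), reported as mean ± SEM.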

For data set [12], the system named is Rattus norvegicus. Nature of the data set: In vivo receptor occupancy at histamine 3 receptor in Wistar rat frontal cortex at 1 to 3 mg/kg, po after measured after 4 to 6 hrs by LC-MS/MS analysis relative to control. It is filed as functional.
Data set [13] deals with Rattus norvegicus. Nature of the data set: Induction of wake promoting activity in orexin-B-saporin lesioned Wistar rat assessed as decrease in number of direct REM sleep onset episodes at 10 to 30 mg/kg, po dosed 15 mins before start of dark phase. Type of data set: functional, organism-based. The method in brief: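 Rats carried epidural frontal-cortex EEG screws, nuchal EMG leads, and bilateral lateral hypothalamic orexin-B-saporin (490 ng/0.8 µl). After at least 3 weeks' recovery, they were dosed 15 min before lights-off in a crossover design with a 1-week washout. Wake, NREM and REM time was totalled over 3 h. DREM was scored as REM after ≥60 s wake. Dunnett's test was used.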

For data set [14], the system named is Rattus norvegicus. Nature of the data set: Effect on striatal dopamine levels in Wistar rat at 100 mg/kg, po by microdialysis. It is filed as ADME, organism-based. To be noted: in vivo.
Data set [15] is described as follows: Mutagenicity in Salmonella typhimurium TA98 in absence of metabolic activation by Ames test. Type of data set: toxicity. To be noted: salmonella enterica subsp. enterica serovar typhimurium. For orientation: In the Ames test, an excess of revertant colonies over the control signals mutagenicity.
In another data set the test system is CHO-K1. As to the kind of experiment: Cytotoxicity in CHOK1 cells up to 300 uM incubated for 24 hrs by MTT assay. Type of data set: cell-based, Cricetulus griseus. To be noted: chinese hamster, cho-k1, 24 h.
Data set [16] can be described thus: Mutagenicity in Salmonella typhimurium TA98 in presence of metabolic activation by Ames test. Type of data set: toxicity. As to conditions: salmonella enterica subsp. enterica serovar typhimurium.

Sequence of Cytochrome P450 3A4 (P08684 whole entry): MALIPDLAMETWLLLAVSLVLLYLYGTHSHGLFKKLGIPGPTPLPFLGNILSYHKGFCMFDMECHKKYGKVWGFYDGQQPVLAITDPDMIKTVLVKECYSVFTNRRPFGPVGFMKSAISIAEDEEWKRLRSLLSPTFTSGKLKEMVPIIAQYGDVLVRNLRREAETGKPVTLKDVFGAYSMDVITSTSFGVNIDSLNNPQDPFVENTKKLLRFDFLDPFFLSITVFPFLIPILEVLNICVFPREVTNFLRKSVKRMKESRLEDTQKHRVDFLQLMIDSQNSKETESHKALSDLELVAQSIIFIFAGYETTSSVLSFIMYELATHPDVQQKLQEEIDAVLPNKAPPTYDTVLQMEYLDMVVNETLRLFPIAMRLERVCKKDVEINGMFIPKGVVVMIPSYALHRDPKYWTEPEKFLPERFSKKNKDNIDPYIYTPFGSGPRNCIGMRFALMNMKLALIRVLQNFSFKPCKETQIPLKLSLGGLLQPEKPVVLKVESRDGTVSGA

`Cl.Cl.O=C(CN1CCOCC1)Nc1ccc(OC2CCN(C3CCC3)CC2)cc1`: the logP in [1] turned out to be 2.2. Besides, in [2], the AUC(0-t) at 24 h amounted to 263 ng·h/mL. The Tmax in [3] lay within 15 to 60 min. The same molecule registered an AUC(0-t) in data set [4] of 1120 ng·h/mL. This molecule showed a clearance in [5] of 36 mL/min/kg. The molecule also had a bioavailability in [6] of 83%. Moreover, the fraction unbound at 1 µM in data set [7] turned out to be 0.37; in data set [8], 0.7. Further, the remaining at 0.5 h was determined as 27% in data set [9] and 33% in [10]. For the same molecule, the pIC50 against Cytochrome P450 1A2, against Cytochrome P450 2A6, at Cytochrome P450 2B6 and at Cytochrome P450 3A4 was less than 4.35 throughout. In addition, in the data set with Rattus norvegicus [11], the inhibition result was “Active”. This molecule also yielded an Occ in the data set with Rattus norvegicus [12] of 50%. Also, in the data set with Rattus norvegicus [13], the outcome was Active. Further, the Activity entry (in the data set on Rattus norvegicus [14]; in [15]; with CHO-K1; in [16]) was “Non-Toxic” each time.

The term logP denotes a log measure of how a compound divides between an organic and an aqueous phase. Read a low logP as a more hydrophilic compound. What is called AUC(0-t) is exposure summed from dosing to a finite time, without extrapolation to infinity. The low end stands for low exposure, the high end for high exposure. Broadly, the Tmax is the time from dosing to the highest level. Broadly, the clearance is the rate of elimination divided by the concentration. By bioavailability is commonly meant dose-corrected exposure relative to a reference, in per cent. A lower bioavailability goes with poor availability. What is called fraction unbound is the share of the substance not bound to proteins or other matrix. Low readings indicate little free substance, high ones much free substance. By pIC50 is commonly meant −log10 of the IC50, conventionally taken in molar units.
